The subject of test [1] is HCT-116. Put plainly: Growth inhibition of human HCT116 cells after 72 hrs by Victor microtiter plate fluorimeter analysis. In kind it is functional.
Test [2] is filed under the species Ovis aries. In words: Ratio of compound IC50 to isoCA-4 IC50 for sheep brain tubulin polymerization by fluorimeter analysis.
The test system of test [3] is MDA-MB-231. Put plainly: Growth inhibition of hormone-independent human MDA-MB-231 cells after 72 hrs by Victor microtiter plate fluorimeter analysis. Format: functional. Particulars: MDA-MB-231, 72 h.
A short description of test [4]: Inhibition of sheep brain tubulin polymerization assessed as decrease in rate of microtubule assembly by fluorimeter analysis. More on the design: species or system Ovis aries. Put shortly: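 Sheep brain tubulin purified by two assembly–disassembly cycles, at about 2-3 mg/mL in 0.1 M MES, 0.5 mM MgCl₂, 1 mM EGTA, 1 mM GTP, pH 6.6. Assembly followed by DAPI fluorescence at 37 °C. IC50 is the concentration halving the maximum assembly rate versus no compound. Measured the same day as the isoCA-4 reference.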

The nature of test [5]: Growth inhibition of human H1299 cells after 72 hrs by Victor microtiter plate fluorimeter analysis. In kind it is functional. As to conditions: NCI-H1299, 72 h.
Test [6] deals with K562. In words: Growth inhibition of human K562 cells after 72 hrs by Victor microtiter plate fluorimeter analysis. Particulars: K562, 72 h. Format: functional.
The subject of test [7] is NCI-H1299. Put plainly: Induction of apoptosis in human H1299 cells assessed as increase in proteolytic activity of caspase 3/7 after 24 hrs by fluorimeter analysis. Format: functional, cell-based. Put shortly: (§1)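 Apo-ONE homogeneous caspase-3/7 kit. Cells seeded at 5 × 10⁴ per well and grown 24 h. Medium then replaced with compound at 1, 5 and 10 nM, or 0.1% DMSO as negative control, for 24 h. Caspase substrate and Apo-ONE buffer mix added, incubated 1 h, fluorescence read at 527 nm.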

In test [8] the test system is HCT-116. In words: Induction of apoptosis in human HCT116 cells assessed as increase in proteolytic activity of caspase 3/7 after 24 hrs by fluorimeter analysis. Format: functional, cell-based. Put shortly:
as §1

The subject of test [9] is MDA-MB-231. Put plainly: Induction of cell cycle arrest in human MDA-MB-231 cells assessed as accumulation of cells in G2/M phase at 5 nM after 24 hrs by propidium iodide staining based flow cytometry. In kind it is functional. The method, boiled down: (§2)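 Exponentially growing cells exposed to compound at 5 nM, or DMSO, for 24 h. Cell-cycle distribution determined by flow cytometry after standard propidium iodide staining.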

Test [10] has as its system NCI-H1299. In words: Induction of cell cycle arrest in human H1299 cells assessed as accumulation of cells in G2/M phase at 5 nM after 24 hrs by propidium iodide staining based flow cytometry. Format: functional. Put shortly:
as §2
A general note: In flow cytometry, cells or beads pass a laser one at a time.

The subject of test [11] is K562. In words: Induction of cell cycle arrest in human K562 cells assessed as accumulation of cells in G2/M phase at 5 nM after 24 hrs by propidium iodide staining based flow cytometry. In kind it is functional. Put shortly:
as §2

For test [12], the system named is HCT-116. Put plainly: Induction of cell cycle arrest in human HCT116 cells assessed as accumulation of cells in G2/M phase at 5 nM after 24 hrs by propidium iodide staining based flow cytometry. Format: functional. Put shortly:
as §2

The source made the active and inactive calls. The calls are words filed in the database; no cut-off is given here.

With `COc1ccc(/C=C\c2cc(OC)c(OC)c(OC)c2)cc1O` [COMBRETASTATIN A4], in [1] (HCT-116, 72 h), the GI50 (usually the concentration giving 50% growth inhibition) was found to be 2 nM.

As to `COc1ccc2c(c1O)OCCCC2c1cc(OC)c(OC)c(OC)c1` (stereo not given), in [2], the Ratio IC50 amounted to 2. For the same compound, the GI50 in test [3] worked out at 15 nM; in [5], 7 nM; in test [1] (HCT-116, 72 h) it was 20 nM; in [6], 50 nM. Further, in test [4], the IC50 – broadly, the concentration at which inhibition is half-maximal – worked out at 3300 nM.

Take `C=C(c1ccc(OC)c(O)c1)c1cc(OC)c(OC)c(OC)c1`: the GI50 was 4 nM in test [3]; 3 nM in [5]; 3 nM in test [1] (HCT-116, 72 h); 5 nM in test [6]. Besides, the IC50 in test [4] amounted to 1500 nM.

As for `COc1ccc2c(c1)OCCC=C2c1cc(OC)c(OC)c(OC)c1`, the Ratio IC50 in test [2] was found to be 2. For the same compound, the GI50 in test [3] amounted to 250 nM; in [5], 180 nM; in test [1] (HCT-116, 72 h) it was 85 nM; in [6] it was 100 nM. Further, in [4], the IC50 stood at 3900 nM.

Consider `COc1ccc2c(c1CCCCO)OCCCC2c1cc(OC)c(OC)c(OC)c1` (stereo not given), for which, in test [1], the GI50 entry is “inactive”.

Regarding `COc1ccc2c(c1Br)OCCC=C2c1cc(OC)c(OC)c(OC)c1`, halving of growth in [1] (HCT-116, 72 h) (GI50) required 170 nM.

As to `COc1ccc2c(c1C#CCCO)OCCC=C2c1cc(OC)c(OC)c(OC)c1`, in test [1] (HCT-116, 72 h), growth was halved (GI50) at 250 nM.

Take `COc1ccc2c(c1N)OCCC=C2c1cc(OC)c(OC)c(OC)c1`: in test [2], the Ratio IC50 came to 2. The GI50 in test [3] was determined as 8 nM; in test [5], 30 nM; in test [1] (HCT-116, 72 h), 22 nM; in [6] it was 40 nM. Further, in [4], the IC50 came out at 3600 nM.

`COc1cc(OC)cc(C2=CCCOc3c2ccc(OC)c3O)c1`: in test [2], the Ratio IC50 turned out to be 2. Besides, the GI50 in test [3] turned out to be 28 nM; in test [5], 32 nM; in [1] (HCT-116, 72 h), 25 nM; in test [6], 30 nM. For the same compound, in [4], the IC50 came to 3200 nM.

For `COc1ccc2c(c1O)OCCC=C2c1cc(OC)c(OC)c(OC)c1`, the Ratio IC50 in [2] came out at 2. Further, the Activity result in test [7] and in [8] was “Dose-dependent effect” each time. Moreover, the outcome in test [9], in [10], in [11] and in test [12] was Active. Also, the GI50 in test [3] stood at 3 nM; in test [5], 4.5 nM; in [1] (HCT-116, 72 h) it was 1.5 nM; in test [6] it was 8 nM. In test [4], the IC50 worked out at 3800 nM.

Source of the values: ChEMBL document CHEMBL2331323, “Design, synthesis and anticancer properties of 5-arylbenzoxepins as conformationally restricted isocombretastatin A-4 analogs” (Eur J Med Chem, 2013).
